Five molecules from ChEMBL document CHEMBL2311535, “Development of second-generation indole-based dynamin GTPase inhibitors” (J Med Chem, 2013) can be followed below.

Data set [1] in a line: Inhibition of sheep dyn1 after 30 mins by malachite green GTPase assay in presence of GTP. Set-up: species or system Ovis aries. An outline of the steps:
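Compound (≤3% DMSO) was present for 30 min at 37 °C, shaking. The reaction was stopped with EDTA, Pi read by malachite green at 650 nm against a phosphate standard.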

The next data set has as its target T1, Dynamin-2 (Rattus norvegicus, UniProt P39052).
T1 sequence (P39052 whole entry): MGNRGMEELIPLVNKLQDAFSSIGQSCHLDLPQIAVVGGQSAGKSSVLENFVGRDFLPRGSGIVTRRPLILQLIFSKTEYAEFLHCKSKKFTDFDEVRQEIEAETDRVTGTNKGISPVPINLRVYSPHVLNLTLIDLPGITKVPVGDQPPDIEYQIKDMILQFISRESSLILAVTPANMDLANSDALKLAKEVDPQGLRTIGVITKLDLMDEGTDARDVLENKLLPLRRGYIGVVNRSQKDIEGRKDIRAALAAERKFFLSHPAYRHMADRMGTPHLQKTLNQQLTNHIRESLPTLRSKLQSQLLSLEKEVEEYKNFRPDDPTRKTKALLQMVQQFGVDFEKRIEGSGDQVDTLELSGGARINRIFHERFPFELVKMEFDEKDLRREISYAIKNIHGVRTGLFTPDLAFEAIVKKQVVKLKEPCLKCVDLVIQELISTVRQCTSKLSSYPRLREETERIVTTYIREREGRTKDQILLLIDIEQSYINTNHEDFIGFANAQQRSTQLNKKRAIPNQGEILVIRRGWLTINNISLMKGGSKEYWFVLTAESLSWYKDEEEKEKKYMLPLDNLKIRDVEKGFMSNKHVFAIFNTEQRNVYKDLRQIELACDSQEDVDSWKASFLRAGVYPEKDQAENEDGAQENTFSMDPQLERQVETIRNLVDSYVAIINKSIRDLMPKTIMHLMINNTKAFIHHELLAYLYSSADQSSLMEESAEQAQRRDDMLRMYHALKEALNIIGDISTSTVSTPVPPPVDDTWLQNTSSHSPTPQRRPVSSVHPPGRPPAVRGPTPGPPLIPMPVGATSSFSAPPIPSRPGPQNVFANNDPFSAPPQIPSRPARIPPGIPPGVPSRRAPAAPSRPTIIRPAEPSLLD
As to the kind of experiment: Inhibition of rat full length His6-tagged dyn2 using phosphatidylserine as substrate after 90 mins by malachite green GTPase assay in presence of GTP. The method in brief: (§1)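 Normalized conditions: 50 nM sheep brain dynI or recombinant His6 full-length rat dynII (Sf21-expressed) was preincubated with 10 μg/mL PS for 15 min at RT. Reactions then ran in Tris/NaCl/Mg²⁺/Tween buffer pH 7.4 with leupeptin, AEBSF, 300 μM GTP and compound at 37 °C, 800 rpm: 10 min for dynI, 90 min for dynII. They were stopped with EDTA, and Pi was read by malachite green. Selectivity is the ratio of the two IC50s.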

The nature of data set [2]: Selectivity ratio of IC50 for sheep dyn1 receptor to IC50 for rat dyn2 receptor. The method in brief: as §1
The nature of data set [3]: Inhibition of sheep full length dyn1 using phosphatidylserine as substrate after 10 mins by malachite green GTPase assay in presence of GTP. More on the design: species or system Ovis aries. The method in brief: as §1
In another data set the test system is HeLa. Put plainly: Cytotoxicity against human HeLa cells at 30 uM after 8 hrs by trypan blue exclusion assay. The format is cell-based. An outline of the steps:
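HeLa cells were treated with compound or vehicle (0.5% DMSO) for 8 h. Floating and adherent cells were pooled. Viability and membrane integrity were scored by Trypan Blue exclusion on an automated viability analyzer. Cytotoxicity (%) was normalized to drug/media background.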

For `CCCCCCCCNC(=O)/C(C#N)=C/c1cn(CC(O)CN2CCOCC2)c2ccccc12` (centres undefined), the IC50 (as a rule, the point on the concentration scale where inhibition reaches its midpoint) in data set [1] (read-out: IC50) was determined as 18 µM.

`CCCCCCCCNC(=O)/C(C#N)=C/c1cn(CC(=O)Nc2ccc3c(c2)OCO3)c2ccccc12`: the IC50 result in data set [1] was “Not Active”.

As to `CCCCCCCCCCNCc1cn(CCCN(C)C)c2ccccc12`, the IC50 on Dynamin-2 was determined as 7.5 µM.

Take `CCCCCCCCNCc1cn(CCCN(C)C)c2ccccc12`: the IC50 in data set [1] (read-out: IC50) amounted to 2.3 µM.

`CCCCCCCCNC(=O)/C(C#N)=C/c1cn(CCCN(C)C)c2ccccc12`: in data set [2], the Ratio IC50 came out at 2.3. Further, the results for the IC50 (in data set [3]; at Dynamin-2; in data set [1] (read-out: IC50)) were 6.9 µM, 16 µM and 1.3 µM, respectively. In addition, the Activity with HeLa is 80%.
